Drawing on ChEMBL document CHEMBL2331466, “Neolignanamides, lignanamides, and other phenolic compounds from the root bark of Lycium chinense” (J Nat Prod, 2013), this text covers IC50 for 15 compounds.

For orientation: IC50 means the concentration that gives 50% inhibition.

The nature of test [1]: Antioxidant activity assessed as inhibition of xanthine-xanthine oxidase generated superoxide anion radical production by NBT reduction assay. Type of test: functional. In a few lines: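 Superoxide produced by xanthine/xanthine oxidase. Final reaction contained xanthine 40 μM, xanthine oxidase 0.05 unit/mL, NBT 50 μM (in 20 mM phosphate buffer, pH 7.4) and graded sample concentrations. Incubated 37 °C for 20 min after adding enzyme. Absorbance read at 560 nm against blanks. Values are means of triplicate determinations.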

In test [2] the test system is Radical scavenging activity. Briefly: Antioxidant activity assessed as DPPH radical scavenging activity after 30 mins. Type of test: functional. In a few lines:
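Test samples at 5−100 μg/mL (120 μL) combined with 30 μL of 0.75 mM DPPH in MeOH, in triplicate. Shaken in the dark at room temperature for 30 min, then absorbance read at 517 nm. Scavenging (%) = (1 − As/A0) × 100. IC50 is the concentration giving 50% DPPH inhibition. Trolox (5−100 μM) served as positive control.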
(In general: DPPH is a stable violet radical that fades when it is reduced.)

On to `COc1cc(O)cc([C@H]2Oc3ccc(/C=C\C(=O)NCCc4ccc(O)cc4)cc3O[C@@H]2C(=O)NCCc2ccc(O)cc2)c1` (relative stereo), for which the IC50 came out at 44.1 µM in test [1] and 48.2 µM in test [2].

`COc1cc(/C=C(/C(=O)NCCCCNC(C)=O)c2cc(O)c(O)cc2CCC(=O)NCCc2ccc(O)cc2)cc(OC)c1O`: the figures for the IC50 in test [1] and in test [2] were 52.7 µM and 64.7 µM, respectively.

In the case of `Cc1c(C)c2c(c(C)c1O)CCC(C)(C(=O)O)O2` (stereo not given) [TROLOX], the concentration for half-maximal inhibition (IC50) in test [1] was determined as 27.2 µM; in test [2], 33.5 µM.

Consider `O=C(/C=C/c1ccc(O)c(O)c1)NCCc1ccc(O)cc1`, for which the IC50 in test [1] worked out at 44.1 µM; in test [2] it was 47.6 µM.

With `O=C(CCc1ccc(O)c(O)c1)NCCc1ccc(O)cc1`, the IC50 in test [1] stood at 30.2 µM; in test [2] it was 61.2 µM.

As to `COc1cc(/C=C\C(=O)NCC(O)c2ccc(O)cc2)ccc1O` (stereo not given), the IC50 in test [1] is 22.2 µM; in test [2], 61.2 µM.

In the case of `O=C(/C=C/c1ccc(O)cc1)NCCc1ccc(O)cc1` [N-P-COUMAROYL TYRAMINE], the IC50 is 52.6 µM in test [1] and 63.5 µM in test [2].

For `COc1cc(/C=C(/C(=O)NCCc2ccc(O)cc2)c2cc(O)c(O)cc2CCC(=O)NCCc2ccc(O)cc2)cc(OC)c1O`, the IC50 in test [1] came to 49.9 µM; in test [2], 57.1 µM.

Turning to `COc1cc([C@H]2Oc3ccc(/C=C\C(=O)NCCc4ccc(O)cc4)cc3O[C@@H]2CO)ccc1O` (relative stereo), the IC50 in test [1] worked out at 49.9 µM; in test [2] it was 54.1 µM.

In the case of `COc1cc2c(c(OC)c1O)[C@H](c1ccc(O)c(O)c1)[C@@H](C(=O)NCCc1ccc(O)cc1)C(C(=O)NCCCCNC(C)=O)=C2` (relative stereo), the IC50 came to 58 µM in test [1] and 67 µM in test [2].

For the compound `COc1cc(O)cc([C@H]2Oc3ccc(/C=C/C(=O)NCCc4ccc(O)cc4)cc3O[C@@H]2C(=O)NCCc2ccc(O)cc2)c1` (relative stereo), the IC50 amounted to 46.4 µM in test [1] and 49.8 µM in test [2].

As for `COc1ccc(/C=C/C(=O)NCCc2ccc(O)cc2)cc1O`, the IC50 amounted to 48.8 µM in test [1] and 67.7 µM in test [2].

Take `COc1cc(/C=C(/C(=O)NCCCCNC(C)=O)c2cc(O)c(O)cc2CCC(=O)NCCc2ccc(O)cc2)ccc1O`: the IC50 in test [1] was 56.5 µM; in test [2] it was 65.2 µM.

Turning to `COc1cc2c(c(OC)c1O)C(c1ccc(O)c(O)c1)C(C(=O)NCCc1ccc(O)cc1)C(C(=O)NCCc1ccc(O)cc1)=C2` (stereo not given), the IC50 in test [1] was determined as 50.1 µM; in test [2], 46.5 µM.

For the compound `COc1cc([C@H]2Oc3ccc(/C=C/C(=O)NCCc4ccc(O)cc4)cc3O[C@@H]2CO)ccc1O` (relative stereo), the values for the IC50 in test [1] and in test [2] were 44.4 µM and 55.2 µM, respectively.
